# Reference: PubChem BioAssay
# Active and inactive are the calls of the source.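 Rule for the calls, unless noted: active = viability at or below 10% of carrier control in both of two separate runs; inconclusive = viability at or below 10% in only one of the two runs; inactive = the rest.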
# How the values were obtained:
# [1] = Her2 expression decrease, cell viability multiplex – SKBR3 breast tumor cells, AlphaScreen, ATP viability, primary screen (AID 461;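 active = Her2 level under about 52% in both replicate screens, with viability over 70% of control, limit read from the data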;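 for Her2 level: lower value means less Her2 protein in the cells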;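 for viability: percent of carrier control wells set as 100% viability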); details: SKBR3 Her2 protein level, 18-24 h, measured here: SKBR3 viability, ATP luminescence, at 10 µM
# [2] = target: Receptor tyrosine-protein kinase erbB-2 (Homo sapiens) (UniProt P04626); assay: as above; details: 18-24 h, at 10 µM, stronger effect = lower value
# [3] = reduced viability of SK-BR-3 breast cancer cells – cell-based, 24 h, human, pilot screen (AID 572); details: SK-BR-3 viability, CellTiter-Glo luminescence, at 10 µM, stronger effect = lower value;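 note: compound exposure lasted between 18 and 24 h rather than exactly 24 h; 100% = carrier-treated control wells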
# [4] = HUVEC growth inhibition – cell-based, human, primary screen (AID 575;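 active = viability at or below 30% in both replicate assays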;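 note: 100% = median of untreated cell wells with 0.1% DMSO on each plate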); details: HUVEC proliferation, CellTiter-Glo luminescence, 72 h; at 10 µM; stronger effect = lower value
# Procedure, shortened: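 Material: primary human umbilical vein endothelial cells / Schedule: 72 h exposure, 37 °C, 5% CO2, 30 min RT equilibration / Signal: ATP-based CellTiter-Glo luminescent read / Read-out basis: percent of median DMSO-control luminescence / Control set: 32 DMSO-only cell-control wells (high), 32 MePR drug-control wells (low) per plate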
# [5] = H69AR cell proliferation blockers – human, duplicate replicates, primary screen (AID 580;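 active = viability at or under a set limit in both replicates, limit being median viability minus 3 SD, cut at about 48% in these data, passing the limit was not always enough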;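 note: 100% = mean luminescence of untreated wells and 0% = no signal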); details: H69AR lung tumor cells viability, ATP luminescence, 72 h; at 10 µM; stronger effect = lower value
# [6] = MRP1 drug-resistance reversers in H69AR cells – cell-based, doxorubicin co-treatment, pilot screen (AID 601;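 active = viability loss from added drug above about 55%, and viability with drug at most 40%, in both replicates, limit read from the data, passing the limit was not always enough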); details: CellTiter-Glo, 72 h, at 10 µM; for differential viability (reversal): stronger effect = higher value
# [7] = yeast transport mutant growth inhibition pilot in 384-well plates, post-Golgi transport modulator project (AID 636; in the data active = inhibition above about 31%); details: absorbance 615 nm, about 18 h, stronger effect = higher value
# [8] = growth suppression of yeast trafficking mutant, preliminary HTS, modulators of trafficking downstream of Golgi apparatus project, 1536-format plate, OD 615 nm (AID 637; in the data active = inhibition above about 30%); details: yeast transport mutant growth, absorbance 615 nm, 18 h; stronger effect = higher value
# [9] = H69AR cells + 2 uM doxorubicin, measured here: viability with 2 uM doxorubicin, stronger effect = lower value
# [10] = H69AR cells, compound alone cytotoxicity
# Sequence of Receptor tyrosine-protein kinase erbB-2 (Homo sapiens) (P04626 whole entry, looked up): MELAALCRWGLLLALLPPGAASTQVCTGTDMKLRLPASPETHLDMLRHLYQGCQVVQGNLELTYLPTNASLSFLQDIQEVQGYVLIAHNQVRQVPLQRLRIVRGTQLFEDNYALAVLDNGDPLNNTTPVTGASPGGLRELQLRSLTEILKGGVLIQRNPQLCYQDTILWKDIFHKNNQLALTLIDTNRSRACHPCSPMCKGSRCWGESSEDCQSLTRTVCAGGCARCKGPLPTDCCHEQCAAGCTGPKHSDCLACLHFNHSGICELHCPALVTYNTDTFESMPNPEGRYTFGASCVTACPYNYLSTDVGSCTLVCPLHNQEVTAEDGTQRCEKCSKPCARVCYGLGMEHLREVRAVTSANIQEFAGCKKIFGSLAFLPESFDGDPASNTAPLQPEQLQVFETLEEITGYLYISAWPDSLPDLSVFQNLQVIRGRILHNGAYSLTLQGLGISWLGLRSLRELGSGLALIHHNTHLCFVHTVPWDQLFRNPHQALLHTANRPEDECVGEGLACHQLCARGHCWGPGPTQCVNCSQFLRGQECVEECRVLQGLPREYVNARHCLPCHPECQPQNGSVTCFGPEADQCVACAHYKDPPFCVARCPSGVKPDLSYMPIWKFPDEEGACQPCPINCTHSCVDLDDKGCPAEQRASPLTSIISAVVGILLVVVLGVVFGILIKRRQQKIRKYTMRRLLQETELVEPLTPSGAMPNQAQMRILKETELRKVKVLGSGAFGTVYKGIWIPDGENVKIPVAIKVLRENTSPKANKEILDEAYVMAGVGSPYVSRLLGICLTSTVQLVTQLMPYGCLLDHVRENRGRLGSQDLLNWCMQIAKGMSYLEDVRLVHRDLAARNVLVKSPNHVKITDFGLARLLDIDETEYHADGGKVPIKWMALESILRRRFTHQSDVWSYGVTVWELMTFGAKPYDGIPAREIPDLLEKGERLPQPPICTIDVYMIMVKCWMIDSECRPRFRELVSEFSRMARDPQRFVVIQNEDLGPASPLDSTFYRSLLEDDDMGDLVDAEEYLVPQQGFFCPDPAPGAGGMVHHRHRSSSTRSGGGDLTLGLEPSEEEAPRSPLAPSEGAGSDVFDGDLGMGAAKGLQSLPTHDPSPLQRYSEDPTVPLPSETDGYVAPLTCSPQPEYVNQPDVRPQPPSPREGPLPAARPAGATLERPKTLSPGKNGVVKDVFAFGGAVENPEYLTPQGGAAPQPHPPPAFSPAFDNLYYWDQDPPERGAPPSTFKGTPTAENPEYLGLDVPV
Structure (SMILES),viability [1],Her2 level [2],viability [3],viability [4],viability [5],differential viability (reversal) ([6]; H69AR cells + 2 uM doxorubicin),"viability [6, 9]","viability [6, 10]",inhibition [7],inhibition [8]
CC(=O)N1CCN(C(C)=O)C1c1ccccc1,93.5%,136% (inactive),93.5% (inactive),77.9% (inactive),91.4% (inactive),2.34% (inactive),89.1%,91.4%,3.46% (inactive),-7% (inactive)
COc1ccc(-c2nnc(SCC(=O)c3cc(C)n(Cc4cccs4)c3C)o2)cc1,99.5%,114% (inactive),99.5% (inactive),90.9% (inactive),87.5% (inactive),1.84% (inactive),85.7%,87.5%,2.6% (inactive),18.2% (inactive)
Clc1ccc(SCCn2ccnc2)cc1,96%,96% (inactive),96% (inactive),94.3% (inactive),96.2% (inactive),11.8% (inactive),84.3%,96.2%,-6.22% (inactive),-10.2% (inactive)
O=C(Nc1nc2c(s1)CCc1ccccc1-2)c1cccs1,102%,74% (inactive),102% (inactive),72.2% (inactive),82.9% (inactive),-4.96% (inactive),87.9%,82.9%,-3.33% (inactive),8.41% (inactive)
COC(=O)c1c(-c2cccs2)csc1NC(=O)CN1CCOCC1,103%,98.5% (inactive),103% (inactive),86.6% (inactive),82.1% (inactive),0.685% (inactive),81.4%,82.1%,-0.13% (inactive),-1.13% (inactive)
COc1ccc(-c2noc(COc3ccc4ccccc4c3Br)n2)cc1OC,129%,104% (inactive),129% (inactive),112% (inactive),80.8% (inactive),5.36% (inactive),75.5%,80.8%,-4.21% (inactive),-3.23% (inactive)
O=C1N2c3ccccc3CCc3cccc(c32)C1(O)C(F)(F)F (stereo not given),94.5%,90.5% (inactive),94.5% (inactive),96.4% (inactive),95.7% (inactive),0.66% (inactive),95%,95.7%,-5.87% (inactive),6.56% (inactive)
Cc1ccc2nc(SCC(=O)NCc3ccco3)c(C#N)cc2c1,90.5%,88.5% (inactive),90.5% (inactive),82.3% (inactive),62.2% (inactive),-7.5% (inactive),69.7%,62.2%,-4.74% (inactive),-3.27% (inactive)
CC(C)Oc1ccc(-c2nn(-c3ccccc3)cc2/C=c2\sc3ncnn3c2=O)cc1,84%,106% (inactive),84% (inactive),71.5% (inactive),98.1% (inactive),8.19% (inactive),89.9%,98.1%,5.92% (inactive),-1.82% (inactive)
COc1cc(CNc2ccc(N3CCOCC3)c(C(=O)O)c2)ccc1OCC(N)=O,106%,102% (inactive),106% (inactive),97.4% (inactive),99.9% (inactive),0.83% (inactive),99.1%,99.9%,-4.67% (inactive),-2.13% (inactive)
COc1ccc(-c2nnc(SCCC(=O)O)n2-c2ccccc2)cc1,113%,96.5% (inactive),113% (inactive),96.1% (inactive),95.2% (inactive),-2.17% (inactive),97.3%,95.2%,-0.53% (inactive),-0.49% (inactive)
Cc1cc(C)nc(N2CCC(C(=O)NCc3cccc(C(F)(F)F)c3)CC2)n1,104%,100% (inactive),104% (inactive),76.6% (inactive),91.1% (inactive),4.94% (inactive),86.2%,91.1%,-6.08% (inactive),-2.33% (inactive)
N#Cc1nc(-c2ccco2)oc1NCc1ccco1,94%,89% (inactive),94% (inactive),89.3% (inactive),100% (inactive),8.27% (inactive),92%,100%,-4.13% (inactive),-8.25% (inactive)
Cc1ccc(CN2C(=O)CCC2C(=O)NC2CCCC2)cc1 (stereo not given),132%,95.5% (inactive),132% (inactive),94.3% (inactive),94.1% (inactive),-1.04% (inactive),95.1%,94.1%,-6.13% (inactive),4.59% (inactive)
CCN(c1cccc(C)c1)S(=O)(=O)c1ccc2[nH]c(=O)c(=O)[nH]c2c1,108%,75% (inactive),108% (inactive),88.7% (inactive),92.1% (inactive),1.35% (inactive),90.8%,92.1%,-2.24% (inactive),0.91% (inactive)
CNC(=O)CSc1nnc(-c2cc3c(C)nn(-c4ccccc4)c3s2)n1C,112%,112% (inactive),112% (inactive),99.2% (inactive),109% (inactive),22.3% (inactive),86.9%,109%,-0.13% (inactive),-2.54% (inactive)

Structure (SMILES),viability [1],Her2 level [2],viability [3],viability [4],viability [5],differential viability (reversal) ([6]; H69AR cells + 2 uM doxorubicin),"viability [6, 9]","viability [6, 10]",inhibition [7],inhibition [8]
COc1ccc(N2C(=O)CC(N3CCN(c4ccccc4F)CC3)C2=O)cc1 (stereo not given),88%,98% (inactive),88% (inactive),91.1% (inactive),105% (inactive),2.14% (inactive),103%,105%,-1.07% (inactive),2.26% (inactive)
CCn1nnnc1NCc1cccn1C,88%,83% (inactive),88% (inactive),105% (inactive),95.9% (inactive),3.54% (inactive),92.4%,95.9%,-4.27% (inactive),2.3% (inactive)
O=C(Nc1ccccc1)N(CCN1CCOCC1)Cc1ccccc1F,106%,103% (inactive),106% (inactive),92.2% (inactive),92.3% (inactive),-16% (inactive),108%,92.3%,2.11% (inactive),1.64% (inactive)
CC(=O)OC1c2ccccc2C(=O)N1c1ccccc1C (stereo not given),100%,106% (inactive),100% (inactive),99.9% (inactive),105% (inactive),14.2% (inactive),91.2%,105%,0.64% (inactive),0.83% (inactive)
C=CCNC(=O)c1cccc(Br)c1,92%,94% (inactive),92% (inactive),89.4% (inactive),92% (inactive),-9.44% (inactive),101%,92%,9.59% (inactive),5.08% (inactive)
CCOC(=O)N1CCC(N2C(=O)c3ccccc3C2Nc2ccc3c(C)cc(=O)oc3c2)CC1 (stereo not given),76%,105% (inactive),76% (inactive),115% (inactive),83.4% (inactive),13.9% (inactive),69.5%,83.4%,-1.79% (inactive),-2.67% (inactive)
COC(=O)c1ccc(C)c(NS(=O)(=O)c2ccc3c(c2)OCCO3)c1,87.5%,74% (inactive),87.5% (inactive),49.2% (inactive),35% (active),-37% (inactive),72%,35%,1.54% (inactive),-3.67% (inactive)
CCN(CCNC(=O)CS(=O)(=O)Cc1nc(-c2cccc(OC)c2)oc1C)c1ccccc1,97.5%,105% (inactive),97.5% (inactive),78.4% (inactive),99% (inactive),-10.6% (inactive),110%,99%,-6.67% (inactive),-0.48% (inactive)
COc1ccc(C2=Nn3c(nnc3-c3cccnc3)SC2)cc1,83.5%,93.5% (inactive),83.5% (inactive),97.1% (inactive),64.7% (inactive),-16.5% (inactive),81.2%,64.7%,-6.32% (inactive),0.48% (inactive)
COc1ccc(-n2ncc3c(NCc4ccccn4)ncnc32)cc1,98.5%,97.5% (inactive),98.5% (inactive),102% (inactive),90.5% (inactive),3.51% (inactive),87%,90.5%,-1.97% (inactive),4.19% (inactive)
CCOc1ccc(S(=O)(=O)Nc2cccc(Cl)c2)cc1,86%,74.5% (inactive),86% (inactive),50.7% (inactive),18.8% (active),-41.9% (inactive),60.7%,18.8%,-5.07% (inactive),-3.28% (inactive)
COc1ccc(S(=O)(=O)Nc2ccc(S(=O)(=O)N3CCCCC3)cc2)cc1OC,92%,100% (inactive),92% (inactive),95.8% (inactive),91.3% (inactive),-3.68% (inactive),94.9%,91.3%,0.13% (inactive),-2% (inactive)
CCn1c(=O)c(C(=O)Nc2cccnc2)c(O)c2ccccc21,103%,84.5% (inactive),103% (inactive),113% (inactive),67.7% (inactive),-24.2% (inactive),91.9%,67.7%,-0.93% (inactive),100% (active)
CCc1nc2c(cnn2-c2ccc(Cl)cc2)c(=O)n1-c1ccc2c(c1)OCCO2,90%,86.5% (inactive),90% (inactive),83.3% (inactive),83.6% (inactive),-4.38% (inactive),88%,83.6%,0.79% (inactive),-5.97% (inactive)
CC(C)c1ccc(S(=O)(=O)N2CCN(C(=O)c3cccc(F)c3)CC2)cc1,106%,104% (inactive),106% (inactive),92% (inactive),88.3% (inactive),-8.65% (inactive),96.9%,88.3%,-5.73% (inactive),3.28% (inactive)
COc1ccc(-c2noc(CN3CCC(Cc4ccccc4)CC3)n2)cc1,94%,112% (inactive),94% (inactive),87.5% (inactive),93.5% (inactive),4.6% (inactive),88.9%,93.5%,-4.8% (inactive),-3.39% (inactive)
